Laboratory results reported in ChEMBL document CHEMBL4229410, “Facile construction of fused benzimidazole-isoquinolinones that induce cell-cycle arrest and apoptosis in colorectal cancer cells” (Bioorg Med Chem, 2018).
Activity calls are given as the source filed them. The rule behind the calls is not given here.

Tests used:
HT-29 [1] = test: Induction of apoptosis in human HT-29 cells assessed as necrotic cells at 50 uM after 48 hrs by Annexin-V-FITC/propidium iodide staining based flow cytometry (reference value: 1.6%); format: functional
[2] = target: Serine/threonine-protein kinase PLK4 (Homo sapiens) (UniProt O00444); test: Inhibition of partial length human PLK4 (M1 to S273 residues) expressed in mammalian expression system assessed as residual activity at 5 uM by KINOMEscan assay relative to control
[3] = target: Serine/threonine-protein kinase pim-1 (Homo sapiens, UniProt P11309); test: Inhibition of human PIM1 (A15 to K313 residues) expressed in bacterial expression system assessed as residual activity at 5 uM by KINOMEscan assay relative to control
[4] = target: Serine/threonine-protein kinase RIO2 (Homo sapiens, UniProt Q9BVS4); test: Inhibition of human RIOK2 (M1 to D313 residues) expressed in mammalian expression system assessed as residual activity at 5 uM by KINOMEscan assay relative to control
[5] = target: Testis-specific serine/threonine-protein kinase 1 (Homo sapiens, UniProt Q9BXA7); test: Binding affinity to full length human TSSK1B (M1 to Q367 residues) expressed in bacterial expression system by KINOMEscan assay
SRSF protein kinase 3 = SRSF protein kinase 3 (Homo sapiens, UniProt Q9UPE1); test: Binding affinity to human SRPK3 (P41 to P567 residues) expressed in bacterial expression system by KINOMEscan assay
[6] = target: Bone morphogenetic protein receptor type-2 (Homo sapiens) (UniProt Q13873); test: Inhibition of human BMPR2 (R179 to Q526 residues) expressed in mammalian expression system assessed as residual activity at 5 uM by KINOMEscan assay relative to control
SW-620 [7] = test: Induction of apoptosis in human SW620 cells assessed as necrotic cells at 50 uM after 48 hrs by Annexin-V-FITC/propidium iodide staining based flow cytometry (reference value: 0.9%); format: functional
[8] = target: Casein kinase I isoform gamma-2 (Homo sapiens, UniProt P78368); test: Binding affinity to full length human CSNK1G2 (M1 to K415 residues) expressed in bacterial expression system by KINOMEscan assay
[9] = target: Bone morphogenetic protein receptor type-2 (Homo sapiens, UniProt Q13873); test: Binding affinity to human BMPR2 (R179 to Q526 residues) expressed in mammalian expression system by KINOMEscan assay
[10] = target: 3-phosphoinositide-dependent protein kinase 1 (Homo sapiens) (UniProt O15530); test: Inhibition of full length human PDPK1 (M1 to Q556 residues) expressed in bacterial expression system assessed as residual activity at 5 uM by KINOMEscan assay relative to control
[11] = target: Serine/threonine-protein kinase PLK3 (Homo sapiens, UniProt Q9H4B4); test: Inhibition of partial length human PLK3 (A42 to L334 residues) expressed in mammalian expression system assessed as residual activity at 5 uM by KINOMEscan assay relative to control
HT-29 [12] = test: Down regulation of CDK1 expression in human HT-29 cells after 48 hrs by Western blot analysis; format: functional, cell-based
In short: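 HT29 or SW620 cells were treated at 0, 25, 50 and 75 μM for 48 h and lysed in RIPA with protease and phosphatase inhibitors. Protein was quantified by BCA. 50 μg lysate was run on 8–15% SDS-PAGE and transferred to PVDF. Blocking was 5% BSA/TBST for 2 h; primary antibodies were applied overnight at 4 °C, then HRP secondary 1 h at room temperature.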

[13] = target: Serine/threonine-protein kinase mTOR (Homo sapiens) (UniProt P42345); test: Inhibition of mTOR in human HT-29 cells assessed as reduction in 4EBP1 phosphorylation up to 75 uM after 48 hrs by Western blot analysis; format: cell-based
[14] = target: Epidermal growth factor receptor (Homo sapiens, UniProt P00533, L858R); test: Binding affinity to partial length human EGFR (R669 to V1011 residues) L858R mutant expressed in bacterial expression system by KINOMEscan assay
[15] = target: Receptor tyrosine-protein kinase erbB-2 (Homo sapiens, UniProt P04626); test: Inhibition of human ERBB2 (K646 to V1225 residues) expressed in mammalian expression system assessed as residual activity at 5 uM by KINOMEscan assay relative to control
TGF-beta receptor type-1 = TGF-beta receptor type-1 (Homo sapiens, UniProt P36897); test: Binding affinity to human TGFBR1 (D179 to M503 residues) expressed in bacterial expression system by KINOMEscan assay
HT-29 [16] = test: Cell cycle arrest in human HT-29 cells assessed as accumulation at G1-phase at 50 uM after 48 hrs by propidium iodide staining based flow cytometry (reference value: 41.86%); format: functional
SW-620 [17] = test: Cell cycle arrest in human SW620 cells assessed as accumulation at S-phase at 50 uM after 48 hrs by propidium iodide staining based flow cytometry (reference value: 43.72%); format: functional
SW-620 [18] = test: Cell cycle arrest in human SW620 cells assessed as accumulation at S-phase at 75 uM after 48 hrs by propidium iodide staining based flow cytometry (reference value: 43.72%); format: functional
Focal adhesion kinase 1 = Focal adhesion kinase 1 (Homo sapiens, UniProt Q05397); test: Inhibition of human FAK (D402 to R696 residues) expressed in bacterial expression system assessed as residual activity at 5 uM by KINOMEscan assay relative to control
[19] = target: Platelet-derived growth factor receptor alpha (Homo sapiens, UniProt P16234); test: Binding affinity to human PDGFRA (V575 to D1002 residues) expressed in mammalian expression system by KINOMEscan assay
[20] = target: Cyclin-dependent kinase 2 (Homo sapiens, UniProt P24941); test: Binding affinity to full length human CDK2 (M1 to L298 residues) expressed in bacterial expression system by KINOMEscan assay
[21] = target: Tyrosine-protein kinase JAK3 (Homo sapiens) (UniProt P52333); test: Inhibition of human JAK3 JH1 catalytic domain (I781 to S1124 residues) expressed in mammalian expression system assessed as residual activity at 5 uM by KINOMEscan assay relative to control
[22] = tested on: Epidermal growth factor receptor (Homo sapiens), P00533 [L858R]; test: Inhibition of partial length human EGFR (R669 to V1011 residues) L858R mutant expressed in bacterial expression system assessed as residual activity at 5 uM by KINOMEscan assay relative to control
SW-620 [23] = test: Cell cycle arrest in human SW620 cells assessed as accumulation at G2-phase at 50 uM after 48 hrs by propidium iodide staining based flow cytometry (reference value: 14.08%); format: functional
[24] = target: Receptor-type tyrosine-protein kinase FLT3 (Homo sapiens) (UniProt P36888); test: Inhibition of human FLT3 (V592 to Y969 residues) expressed in bacterial expression system assessed as residual activity at 5 uM by KINOMEscan assay relative to control
[25] = target: RAC-beta serine/threonine-protein kinase (Homo sapiens, UniProt P31751); test: Binding affinity to human AKT2 expressed in bacterial expression system by KINOMEscan assay

Question: What does the source list for CC(C)CN(C(=O)c1cccnc1)c1c2ccccc2c(=O)n2c1[nH]c1ccccc12?
Answer: Activity (HT-29 [1]): 4.4%; Activity [2]: 100%; Activity [3]: 83%; Activity [4]: 87%; Kd [5]: ≥ 5 µM; Kd (SRSF protein kinase 3): ≥ 5 µM; Activity [6]: 100%; Activity (SW-620 [7]): 5.5%; Kd [8]: ≥ 5 µM; Kd [9]: ≥ 5 µM; Activity [10]: 93%; Activity [11]: 87%; Activity (HT-29 [12]): Dose-dependent effect; inhibition [13]: Active; Kd [14]: ≥ 5 µM; Activity [15]: 97%; Kd (TGF-beta receptor type-1): ≥ 5 µM; Activity (HT-29 [16]): 42.2%; Activity (SW-620 [17]): 32.39%; Activity (SW-620 [18]): 38.82%; Activity (Focal adhesion kinase 1): 100%; Kd [19]: ≥ 5 µM; Kd [20]: ≥ 5 µM; Activity [21]: 73%; Activity [22]: 92%; Activity (SW-620 [23]): 21.52%; Activity [24]: 98%; Kd [25]: ≥ 5 µM
